UBC13 inh = human UBC13 polyubiquitination inhibition. P61088. UBC13 polyubiquitin chain formation, TR-FRET. inhibition, % at 20 µM. 0.47% of 330,000 active. AID 485273; in the data active = inhibition above about 45%, passing the limit was not always enough
PREPL inh = inhibitors of human prolyl oligopeptidase-like enzyme PREPL; recombinant PREPL, fluorescence polarization activity-based probe; inhibition, % at 5.96 µM; 0.68% of 320,000 active; Q4J6C6; in the data active = inhibition above about 43%
Target sequence (Q4J6C6 whole entry, looked up): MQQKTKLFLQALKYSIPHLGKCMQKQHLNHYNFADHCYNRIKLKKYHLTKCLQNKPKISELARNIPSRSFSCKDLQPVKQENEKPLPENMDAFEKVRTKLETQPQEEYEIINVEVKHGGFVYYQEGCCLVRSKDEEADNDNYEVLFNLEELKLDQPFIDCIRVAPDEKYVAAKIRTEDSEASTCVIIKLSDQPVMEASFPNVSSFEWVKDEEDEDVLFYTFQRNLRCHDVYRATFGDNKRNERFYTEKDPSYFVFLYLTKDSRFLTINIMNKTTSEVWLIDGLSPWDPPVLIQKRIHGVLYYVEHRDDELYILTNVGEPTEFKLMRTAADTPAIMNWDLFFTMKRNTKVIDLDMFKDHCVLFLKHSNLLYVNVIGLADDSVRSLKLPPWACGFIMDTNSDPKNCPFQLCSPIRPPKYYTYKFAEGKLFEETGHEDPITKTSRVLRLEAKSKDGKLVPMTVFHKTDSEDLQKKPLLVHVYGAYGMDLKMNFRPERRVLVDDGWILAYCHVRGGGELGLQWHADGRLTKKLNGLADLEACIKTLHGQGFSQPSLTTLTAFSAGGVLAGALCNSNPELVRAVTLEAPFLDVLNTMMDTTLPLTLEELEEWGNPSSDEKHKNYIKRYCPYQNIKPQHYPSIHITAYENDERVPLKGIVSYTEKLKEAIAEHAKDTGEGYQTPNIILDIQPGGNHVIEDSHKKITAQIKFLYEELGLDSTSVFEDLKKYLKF
Apaf1 inhib = human Apaf-1 inhibition. O14727. reconstituted apoptosome caspase-3 activity, DEVD-Rh110 fluorescence. inhibition, % at 20 µM. 0.71% of 330,000 active. AID 489030; active = inhibition of at least 40% at 20 µM
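Material: reconstituted apoptosome with Apaf-1, cytochrome c, caspase-9, procaspase-3, dATP. Technique: Rh110 fluorescence intensity. Buffer or medium: pH 7.5 Hepes buffer with CHAPS, BSA, DTT. Times: 30 min plus 50 min, RT.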
UCH37 inh = inhibitors of human deubiquitinating enzyme UCH37; Q9Y5K5; purified proteasome/UCH37, Ub-AMC cleavage fluorescence; inhibition, % (test concentration not listed); 0.33% of 330,000 active; AID 588478;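 active = mean inhibition over replicate wells above about 20%, limit read from the data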
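system = Proteasome-associated human UCH37 deubiquitinase | amount = 0.15 nM proteasome as dispensed | medium = pH 7.4 Tris-HCl (50 mM) with ovalbumin, ATP-MgCl2, DTT | incubation = 30 min preincubation with enzyme, 25 min cleavage at room temperature | detection = AMC fluorescence 355/460 nm | read-out basis = percent inhibition | controls = no-proteasome and no-compound wells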
Apaf-1 inh conf2 = confirmation of Apaf-1 inhibitors; shares compounds with Apaf1 inhib; reconstituted apoptosome, caspase-3 DEVD-Rh110 fluorescence; inhibition, % at 20 µM; 25% of 1,800 active;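 active = mean inhibition of at least 40% at 20 µM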
Rh110 interf inh = counter-screen for Apaf-1 inhibitors: fluorescence interference; activation (fluorescence interference), % at 20 µM; AID 504615; Rh110 fluorescence interference, quenched caspase reaction; 1,800 tested, under 10 active; shares compounds with Apaf1 inhib;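 active = signal rise of 40% or more at 20 µM, treated as a fluorescence artifact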
Fluor interf inh = shows fluorescence interference in the Apaf-1 inhibitor assay format | IC50, µM | 460 tested, under 10 active | shares compounds with Apaf1 inhib | fluorescence interference counterscreen, Apaf-1 assay format; call rule not given here
Each line names hits and unclear results; the compound was inactive in the other large screens (follow-up assays come after a bar, where shown); ! = not confirmed by another sample. An excerpt weighted towards active compounds, which were near 1.5% of everything screened.

CCOC(=O)c1c(-c2ccc(C)cc2)csc1N=CN(C)C	none (no result: UBC13 inh, PREPL inh, Apaf1 inhib)
c1csc(Cc2nn3c(-c4n[nH]c5c4CCC5)nnc3s2)c1	Apaf1 inhib 41 | Apaf-1 inh conf2 inactive | Rh110 interf inh inactive
CCOC(=O)CC(C)=NNC(=O)COc1ccccc1C	none (no result: UBC13 inh, PREPL inh, Apaf1 inhib)
CSc1ccc(C=NNC(=O)c2cccc(Cl)c2)cc1	none (no result: UBC13 inh, PREPL inh, Apaf1 inhib)
CCN(CC(=O)Nc1ccccc1OC)C(=O)c1ccccc1Sc1ccccc1C#N	Apaf1 inhib 58 | Apaf-1 inh conf2 42 | Rh110 interf inh inactive | Fluor interf inh inactive
CN(C)c1cccc2cccc(N(C)C)c12	Apaf1 inhib 89 | Apaf-1 inh conf2 inactive | Rh110 interf inh inactive
Oc1ccccc1C=NNC1=NCCCCC1	none (no result: UBC13 inh, PREPL inh, Apaf1 inhib)
CC(=NNC(=O)CSCc1ccc(Cl)cc1)c1ccc2c(c1)OCCO2	none (no result: UBC13 inh, PREPL inh, Apaf1 inhib)
COc1ccc(/C(O)=C2/C(=O)C(=O)N(CCCN3CCOCC3)C2c2ccc(OC)cc2)cc1 (stereo not drawn)	none
CC(=NNC(=O)Cc1cc(=O)[nH][nH]1)c1cccc([N+](=O)[O-])c1	none (no result: UBC13 inh, PREPL inh, Apaf1 inhib)
Cc1ccc(OCC(=O)N/N=C\c2c(C)n(C)c3ccccc23)c([N+](=O)[O-])c1	Apaf1 inhib 42.0 (no result: UCH37 inh) | Apaf-1 inh conf2 inactive | Rh110 interf inh inactive
CC1=NN(c2ccc(C)cc2C)C(=O)C1C(c1ccccc1)C1C(=O)N(c2ccc(C)cc2C)N=C1C (stereo not drawn)	Apaf1 inhib 67 | Apaf-1 inh conf2 inactive | Rh110 interf inh inactive
N#CC(=C(O)CN1CCOCC1)c1nc(-c2ccccc2)cs1	none (no result: UBC13 inh, PREPL inh, Apaf1 inhib)
CC(=O)Nc1cccc(C(=O)NC(C)c2ccc(-n3ccnc3)cc2)c1 (stereo not drawn)	Apaf1 inhib 41 | Apaf-1 inh conf2 inactive | Rh110 interf inh inactive
O=c1c2ccccc2nc(COc2ccccc2)n1N=Cc1c[nH]c2ccccc12	none (no result: UBC13 inh, PREPL inh, Apaf1 inhib)
Cc1cc2nn(-c3ccc(Cl)cc3)nc2cc1N	Apaf1 inhib 49 (no result: UCH37 inh) | Apaf-1 inh conf2 inactive | Rh110 interf inh inactive
CN(C)c1ccnc2c[cH-]cc12.[Fe].c1ccc(-[c-]2[c-](-c3ccccc3)[c-](-c3ccccc3)[c-](-c3ccccc3)[c-]2-c2ccccc2)cc1 (stereo not drawn)	Apaf1 inhib 47! | Apaf-1 inh conf2 inactive | Rh110 interf inh inactive
COc1ccccc1N1CCN(C(=O)c2ccc3c(Cl)c4c(nc3c2)CCCC4)CC1	Apaf1 inhib 41 | Apaf-1 inh conf2 inactive | Rh110 interf inh inactive
Cc1cc(SCC(=O)NN=Cc2ccc(C(=O)O)cc2)nc2ccccc12	none (no result: UBC13 inh, PREPL inh, Apaf1 inhib)
Cc1ccc(-c2cc(C(=O)NCCCN3CCOCC3)c3ccc(Cl)c(C)c3n2)cc1	Apaf1 inhib 55 | Apaf-1 inh conf2 inactive | Rh110 interf inh inactive
O=C(NC1=C(Nc2ccc(Cl)cc2)C(=O)c2ccccc2C1=O)c1ccccc1	Apaf1 inhib 54 | Apaf-1 inh conf2 42 | Rh110 interf inh inactive | Fluor interf inh inactive
O=C1C(Cl)=C(NCCN2CCOCC2)C(=O)c2ccccc21	Apaf1 inhib 46 | Apaf-1 inh conf2 47 | Rh110 interf inh inactive | Fluor interf inh inactive
COC(=O)c1cccc(NS(=O)(=O)c2cccs2)c1C	none (no result: UBC13 inh, Apaf1 inhib)
Cc1c(C=NNC(=O)COc2ccccc2[N+](=O)[O-])c2ccccc2n1C	none (no result: UBC13 inh, PREPL inh, Apaf1 inhib)
COc1ccc(OC)c(-c2cc(C(=O)NN=Cc3cc(OC)c(OC)cc3OC)c3ccccc3n2)c1	none (no result: UBC13 inh, PREPL inh, Apaf1 inhib)
C/C(=N\NC(=O)Cc1cc(=O)[nH][nH]1)c1cccc([N+](=O)[O-])c1	Apaf1 inhib 51 (no result: UCH37 inh) | Apaf-1 inh conf2 inactive | Rh110 interf inh inactive
CC(=NOCc1ccc(C#N)cc1)c1ccccc1	none (no result: UBC13 inh, PREPL inh, Apaf1 inhib)
CCCCCCC=NNc1nnc(Cc2ccccc2)c(=O)[nH]1	none (no result: UBC13 inh, PREPL inh, Apaf1 inhib)
CCC[C@@H](CN[C@@H](CNC)C(C)C)NCCCCc1ccccc1	none
CN(C)C(=O)c1ccc(NC(=O)COc2cccc(Oc3ccccc3)c2)cc1	Apaf1 inhib 61 | Apaf-1 inh conf2 inactive | Rh110 interf inh inactive
O=C(Nc1ccc(C(=O)NCCCN2CCCCC2)cc1)C1=CSCCO1	none
CCCC[n+]1ccn(C2=C([O-])c3ccccc3C(=O)/C2=N\S(=O)(=O)c2ccc(Br)cc2)c1	Apaf1 inhib 59 | Apaf-1 inh conf2 68 | Rh110 interf inh inactive | Fluor interf inh inactive
Cc1ccc(OCC(=O)N(Cc2nnc(-c3ccccc3Cl)o2)C2CC2)cc1C	Apaf1 inhib 56 | Apaf-1 inh conf2 49 | Rh110 interf inh inactive | Fluor interf inh inactive
CN(Cc1c(F)cccc1Cl)C(=O)c1cc2ccccc2o1	none
CCOc1ccc2nc(NC3=NC(c4ccc(OC)cc4)CC(=O)N3)nc(C)c2c1 (stereo not drawn)	Apaf1 inhib 79 | Apaf-1 inh conf2 70 | Rh110 interf inh inactive | Fluor interf inh inactive
Cc1ccc(C(=O)Nc2ccccn2)cc1S(=O)(=O)N1CCOCC1	Apaf1 inhib 43 | Apaf-1 inh conf2 inactive | Rh110 interf inh inactive
CN(C)S(=O)(=O)c1ccc(NC(=O)CN2CCCC2c2ccc3c(c2)OCCCO3)cc1 (stereo not drawn)	Apaf1 inhib 46 | Apaf-1 inh conf2 inactive | Rh110 interf inh inactive
Cc1cc(C)cc(NC(=S)Nc2cccc3cnccc23)c1	Apaf1 inhib 98 (no result: PREPL inh) | Apaf-1 inh conf2 inactive | Rh110 interf inh inactive
CCOC(=O)Cc1csc(NN=Cc2cccc([N+](=O)[O-])c2)n1	none (no result: UBC13 inh, PREPL inh, Apaf1 inhib)
Cc1noc(C)c1S(=O)(=O)N(C)C[C@H]1Oc2c(NC(=O)Nc3ccccc3)cccc2C(=O)N([C@H](C)CO)C[C@@H]1C	none
